Screens as filed in PubChem BioAssay.
ATG4B inhibitor: ATG4B (human) cysteine protease inhibition | actives 0.51% (n = 340,000) | inhibition, % at 8.33 µM | ATG4B cleavage of LC3-PLA2, NBD-HPC fluorescence, 1 h | Q9Y4P1; in the data active means inhibition above about 40%
VIM-2 inh: inhibitors of Pseudomonas aeruginosa VIM-2 metallo-beta-lactamase | purified VIM-2, nitrocefin hydrolysis, epi-absorbance fluorescence | inhibition, % at 5.6 µM | actives 0.89% (n = 290,000) | AID 1527;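 active means inhibition above the mean of all tested compounds plus 3 SD, cutoff set per screening run, cut at about 7.5% in these data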;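 further: red hydrolysis product quenches plate fluorescence so inhibitors raise well fluorescence; 0% = enzyme with DMSO and 100% = DMSO without enzyme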
IMP-1 inhibitor: inhibitors of Pseudomonas aeruginosa IMP-1 metallo-beta-lactamase; actives 0.45% (n = 290,000); purified IMP-1, nitrocefin hydrolysis, epi-absorbance fluorescence; AID 1556; inhibition, % at 5.6 µM;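 active means inhibition above the mean plus 3 SD of all compounds in the same screening run, cut at about 4.5% in these data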;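 further: 0% = IMP-1 with DMSO and 100% = DMSO wells lacking enzyme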
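System: purified IMP-1 / Input: IMP-1 dispensed at 0.2 nM / Medium: 50 mM HEPES pH 7.1, 50 µM ZnSO4, 0.05% Brij 35 / Timing: 15 min enzyme–compound preincubation, then 25 min nitrocefin reaction, 25 °C / Technique: plate fluorescence quenching by hydrolysis product, ex 480/em 530 nm / Repeats: singlicate testing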
HKDC1 inhibitor: inhibitors of human hexokinase HKDC1 | Q2TB90 | recombinant HKDC1, G6PDH/diaphorase resazurin coupled fluorescence | inhibition, % at 20 µM | actives 0.16% (n = 340,000) | AID 493160;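 active means inhibition above about 35% when tested at 20 µM, limit read from the data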;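 further: plate controls were DMSO wells with enzyme for no effect and DMSO wells lacking enzyme for full effect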
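Assay system: recombinant HKDC1 hexokinase; detection: coupled resazurin fluorescence, excitation 525 nm, emission 613 nm; benchmarks: DMSO-plus-enzyme-mix negative control, buffer-substituted positive control; compound dosing: single 20 µM dose; schedule: 90 min at room temperature in dark; also added: glucose plus 1 mM ATP as hexokinase substrates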
PvdQ acylase: blocks Pseudomonas aeruginosa PvdQ acylase activity | purified PvdQ acylase, fluorescence plate reader | inhibition, % at 10 µM | actives 0.063% (n = 340,000); in the data active means inhibition above about 30%, passing the limit was not always enough;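 further: 0% = vehicle neutral wells and 100% = reference inhibitor wells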
beta cell repl: MIN6 beta-cell proliferation induction; MIN6 cells proliferation, ATPlite luminescence, 48 h; cells starved in 0.2% serum; 100% = growth in 10% serum; proliferation, % at 10 µM; actives 0.29% (n = 330,000);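 active means compounds whose signal lies at least 3.5 SD above the mean of all wells on their plate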;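 further: 0% = DMSO-treated cells in low-serum medium and 100% = 10% serum control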
ATG4B confirm: ATG4B (human) inhibition, single-dose confirmed; shares compounds with ATG4B inhibitor; ATG4B protease fluorescent substrate cleavage assay; inhibition, % at 8.33 µM; actives 92% (n = 320); AID 504757; in the data active means inhibition above about 39%
PLA2 ctr: counter-screen for ATG4B inhibitors: human phospholipase A2. shares compounds with ATG4B inhibitor. purified PLA2, NBD-C6-HPC fluorescence, 45 min. inhibition, % at 8.33 µM. actives 66% (n = 1,600); in the data active means inhibition above about 50%
Target sequence (P04054 whole entry, looked up): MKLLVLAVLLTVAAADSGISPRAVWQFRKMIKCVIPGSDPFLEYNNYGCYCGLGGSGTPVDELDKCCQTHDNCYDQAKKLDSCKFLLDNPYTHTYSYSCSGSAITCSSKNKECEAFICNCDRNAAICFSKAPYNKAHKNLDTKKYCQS
* hit, by the source's call; nt = no result given. This is a sample that favours compounds with a hit; in the whole collection about 2% have one here.

SMILES	ATG4B inhibitor	VIM-2 inh	IMP-1 inhibitor	HKDC1 inhibitor	PvdQ acylase	beta cell repl	PLA2 ctr	others
O=C(O)c1cccc(-n2cccc2/C=C2\SC(=O)N(Cc3ccccc3F)C2=O)c1	40*	-2	-2	13	-10	-2	57*
O=C(Nc1cccc(F)c1)Nc1cccc(Cl)c1	12	-1	-3	1	-14	-4	nt
O=S(=O)(NC1CCCCC1)c1ccc(Cl)s1	-2	-1	-5	-3	4	-4	nt
CCOC(=O)C1=C(COC(=O)c2ccc(Cl)cc2[N+](=O)[O-])NC(=O)NC1C (stereo not drawn)	-6	nt	nt	1	6	-1	nt
Cn1c(-c2ccccc2)c(C(=O)CCl)c2ccccc21	11	0	-2	13	6	nt	nt
Cc1ccc(OCc2cc(C(=O)NCc3cc(F)ccc3C)no2)cn1	50*	-2	-3	-3	-7	-3	54*
COC(=O)c1ccc(C(=O)N2CCCC(Nc3ccc(C(C)C)cc3)C2)cc1 (stereo not drawn)	81*	0	-1	2	8	0	82*
CC(C)C(Sc1nc(-c2ccccc2)cc(-c2ccccc2)c1C#N)C(=O)O (stereo not drawn)	46*	-1	2	2	-13	-3	39	ATG4B confirm=61*
COc1cccc(NC(=O)[C@H](C)NC(=O)C2CCN(S(=O)(=O)c3ccc(C)cc3)CC2)c1	-3	-3	-4	17	-12	3	nt
CCN(CC)c1ccc(C(=O)NNC(=O)CNC(=O)c2ccco2)cc1	-3	nt	nt	-2	-7	-1	nt
Cc1ccc(OCc2nnc(SCC(=O)c3ccccc3)n2-c2ccccc2)cc1	74*	-2	-4	11	-9	-5	78*
CN1CCN(C(=O)C2=C[C@H](c3ccc4c(c3)OCO4)C[C@H](OCCCCO)O2)CC1	5	nt	nt	-4	-3	2	nt
COC(=O)c1sc(N(C)C)c(C#N)c1-c1ccccc1	44*	-1	-3	-2	-10	-2	40	ATG4B confirm=64*
O=C1c2ccccc2C(=O)N1CCCc1c[nH]c2ccc(Cl)cc12	53*	-2	-3	0	-5	-3	50
Cc1ccccc1N(CC(=O)N/N=C/c1ccc(N(C)C)cc1)C(=O)c1ccccc1	-13	-1	-3	0	2	-3	nt
CCOc1ccc(S(=O)(=O)NCCC(=O)NC2CCCCC2)cc1	-4	nt	nt	-9	-12	-1	nt
COc1ccc(CCC(=O)Nc2cccc(S(=O)(=O)N3CCCC3)c2)cc1OC	-7	nt	nt	2	-2	1	nt
CCc1ccc(N2C(=O)CN(Cc3cccs3)C2=S)cc1	65*	-4	0	10	-5	-6	81*
Cc1cc2cc(CN(CCN(C)C)C(=S)NCc3ccco3)c(=O)[nH]c2cc1C	-4	0	1	-5	1	-2	nt
O=C(Nc1nnc(CSCc2ccc(F)cc2)s1)c1ccc([N+](=O)[O-])cc1	-6	-2	-3	-8	-12	1	nt
CC1(C)Cc2c(sc(NC(=S)NC(=O)c3ccccc3)c2C(=O)O)CO1	41*	-5	-3	1	-3	-2	32	ATG4B confirm=74*
COc1ccc(N(CC(=O)N/N=C/c2ccco2)S(=O)(=O)c2ccccc2)cc1	-7	-2	-2	-8	-5	-1	nt
COc1ccc(C2NCCc3c2[nH]c2ccccc32)cc1CN1CCc2cc(OC)c(OC)cc2C1C (stereo not drawn)	2	-2	-1	-4	-20	nt	nt
CCN(CC)C(=O)c1sc(NC(=O)c2ccc(OC)c([N+](=O)[O-])c2)c(C#N)c1C	nt	-1	-2	nt	nt	0	nt
C/C(=N\NC(=O)c1ccc(OC2CCCC2)cc1)c1ccc(O)cc1	41*	0	0	-3	-14	0	48
O=C(O)CN1C(=O)/C(=C\c2cc(Br)ccc2OCc2ccc(Cl)cc2)SC1=S	52*	1	1	27	-16	nt	30	ATG4B confirm=53*
